Source: ChEMBL document CHEMBL1649436, “Antiviral activity of MK-4965, a novel nonnucleoside reverse transcriptase inhibitor” (Antimicrob Agents Chemother, 2009)

What was measured:
[1] = system: Human immunodeficiency virus 1; test: Antiviral activity against HIV1 clade G harboring mutant reverse transcriptase relative to HIV1 CNDO with wild type reverse transcriptase; type: functional
[2] = system: Human immunodeficiency virus 1; test: Antiviral activity against HIV1 isolate R8 harboring reverse transcriptase Y188L mutant relative to drug-sensitive HIV1 CNDO; type: functional
Procedure, shortened: (§1)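 Single-cycle PhenoScreen assay run by Monogram Biosciences, using viruses carrying RT sequences from clinical isolates, subtypes/CRFs or PI/NRTI-resistant clade B viruses; nine serial drug concentrations; activity expressed relative to drug-sensitive reference strain CNDO (protease and RT from NL4-3), with multidrug-resistant MDRC4 as assay-performance control.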

[3] = system: Human immunodeficiency virus 1; test: Ratio of EC95 for HIV1 isolate R8 harboring reverse transcriptase Y181C mutant in presence of 50% human serum to EC95 for HIV1 isolate R8 harboring wild type reverse transcriptase in presence of 50% human serum; type: functional
Procedure, shortened: (§2)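 Ratios of EC95 values from the MT-4 multiple-cycle assay: R8 variants infected 24 h at low MOI, then reseeded in RPMI 1640 with 10% FBS or 50% type AB human serum with threefold dilutions (833–0.32 nM) for 72 h; p24 by AlphaScreen; EC95 = lowest concentration cutting p24 ≥95% versus untreated controls.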

[4] = system: Human immunodeficiency virus 1; test: Antiviral activity against HIV1 clade A harboring mutant reverse transcriptase relative to HIV1 CNDO with wild type reverse transcriptase; type: functional
[5] = system: Human immunodeficiency virus 1; test: Antiviral activity against HIV1 clade F1 harboring mutant reverse transcriptase relative to HIV1 CNDO with wild type reverse transcriptase; type: functional
Plasma = test: Plasma protein binding in HIV1 infected patient; type: ADME, cell-free; details: human
[6] = system: Human immunodeficiency virus 1; test: Antiviral activity against HIV1 isolate R8 harboring reverse transcriptase K103N mutant infected in human MT4 cells assessed as inhibition of viral replication after 72 hrs in presence of 50% human serum; type: functional; details: Human immunodeficiency virus 1, isolate R8, MT4, 72 h
Procedure, shortened: (§3)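 Multiple-cycle assay: MT-4 cells (2.5 × 10^5) infected with R8-based virus at low MOI, no inhibitor, 24 h at 37°C, 5% CO2; washed, reseeded at 5 × 10^4 cells in RPMI 1640 with 10% FBS or 50% type AB human serum; threefold serial dilutions from 833 nM to 0.32 nM; 72 h; p24 in medium by AlphaScreen; EC95 = lowest concentration giving ≥95% p24 reduction versus untreated.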

[7] = system: Human immunodeficiency virus 1; test: Antiviral activity against HIV1 isolate R8 harboring wild type reverse transcriptase infected in human MT4 cells assessed as inhibition of viral replication after 72 hrs in presence of 10% FBS; type: functional; details: Human immunodeficiency virus 1, isolate R8, MT4, 72 h; procedure, shortened: as §3
[8] = system: Human immunodeficiency virus 1; test: Ratio of EC95 for HIV1 isolate R8 harboring reverse transcriptase K103N mutant in presence of 50% human serum to EC95 for HIV1 isolate R8 harboring reverse transcriptase K103N mutant in presence of 10% FBS; type: functional; procedure, shortened: as §2
[9] = system: Human immunodeficiency virus 1; test: Ratio of EC95 for HIV1 isolate R8 harboring reverse transcriptase K103N mutant in presence of 50% human serum to EC95 for HIV1 isolate R8 harboring wild type reverse transcriptase in presence of 50% human serum; type: functional; procedure, shortened: as §2
[10] = Cytotoxicity against stationary-phase human CD4+ T cells after 24 to 72 hrs by alamar blue assay; type: cell-based; details: T-cell
Procedure, shortened: (§4)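 Cytotoxicity measured with Alamar blue after incubation at 37°C in 5% CO2 for 24, 48 or 72 h, in stationary and activated primary cells (CD4 cells, monocytes, PBMC, macrophages) and proliferating lines (MT4, SupT1, HL60).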

[11] = system: Human immunodeficiency virus 1; test: Antiviral activity against HIV1 clade D harboring mutant reverse transcriptase relative to HIV1 CNDO with wild type reverse transcriptase; type: functional
[12] = Cytotoxicity against stationary-phase human macrophage after 24 to 72 hrs by alamar blue assay; type: cell-based; procedure, shortened: as §4
[13] = system: Human immunodeficiency virus 1; test: Antiviral activity against HIV1 isolate R8 harboring reverse transcriptase K103N and G190A mutant relative to drug-sensitive HIV1 CNDO; type: functional; procedure, shortened: as §1
[14] = Cytotoxicity against stationary-phase human monocyte after 24 to 72 hrs by alamar blue assay; type: cell-based; procedure, shortened: as §4
[15] = system: Human immunodeficiency virus 1; test: Antiviral activity against NRTI-, PI-resistant HIV1 harboring mutant reverse transcriptase relative to HIV1 CNDO with wild type reverse transcriptase; type: functional; procedure, shortened: as §1
PBMC [16] = test: Cytotoxicity against activated human PBMC after 24 to 72 hrs by alamar blue assay; type: cell-based; procedure, shortened: as §4
[17] = system: Human immunodeficiency virus 1; test: Selectivity ratio of IC50 for HIV1 isolate R8 reverse transcriptase K103N mutant to IC50 for HIV1 isolate R8 reverse transcriptase
[18] = Cytotoxicity against human SupT1 cells after 24 to 72 hrs by alamar blue assay; type: cell-based; details: SUP-T1; procedure, shortened: as §4
[19] = system: Human immunodeficiency virus 1; test: Antiviral activity against PI-resistant HIV1 harboring mutant reverse transcriptase relative to HIV1 CNDO with wild type reverse transcriptase; type: functional; procedure, shortened: as §1
[20] = system: Human immunodeficiency virus 1; test: Antiviral activity against HIV1 isolate R8 harboring reverse transcriptase Y181C mutant infected in human MT4 cells assessed as inhibition of viral replication after 72 hrs in presence of 50% human serum; type: functional; details: Human immunodeficiency virus 1, isolate R8, MT4, 72 h; procedure, shortened: as §3
MT4 = test: Cytotoxicity against human MT4 cells after 24 to 72 hrs by alamar blue assay; type: cell-based; procedure, shortened: as §4
[21] = system: Human immunodeficiency virus 1; test: Antiviral activity against HIV1 clade C harboring mutant reverse transcriptase relative to HIV1 CNDO with wild type reverse transcriptase; type: functional
[22] = system: Human immunodeficiency virus 1; test: Ratio of EC95 for HIV1 isolate R8 harboring reverse transcriptase Y181C mutant in presence of 50% human serum to EC95 for HIV1 isolate R8 harboring reverse transcriptase Y181C mutant in presence of 10% FBS; type: functional; procedure, shortened: as §2
[23] = Cytotoxicity against activated human macrophage after 24 to 72 hrs by alamar blue assay; type: cell-based; procedure, shortened: as §4
[24] = system: Human immunodeficiency virus 1; test: Antiviral activity against HIV1 CRF01_AE harboring mutant reverse transcriptase relative to HIV1 CNDO with wild type reverse transcriptase; type: functional; procedure, shortened: as §1
[25] = system: Human immunodeficiency virus 1; test: Antiviral activity against HIV1 isolate R8 harboring reverse transcriptase Y181C mutant infected in human MT4 cells assessed as inhibition of viral replication after 72 hrs in presence of 10% FBS; type: functional; details: Human immunodeficiency virus 1, isolate R8, MT4, 72 h; procedure, shortened: as §3
[26] = Cytotoxicity against activated human CD4+ T cells after 24 to 72 hrs by alamar blue assay; type: cell-based; details: T-cell; procedure, shortened: as §4
[27] = system: Human immunodeficiency virus 1; test: Antiviral activity against HIV1 CRF02_AG harboring mutant reverse transcriptase relative to HIV1 CNDO with wild type reverse transcriptase; type: functional; procedure, shortened: as §1
[28] = system: Human immunodeficiency virus 1; test: Selectivity ratio of IC50 for HIV1 isolate R8 reverse transcriptase Y181C mutant to IC50 for HIV1 isolate R8 reverse transcriptase
[29] = system: Human immunodeficiency virus 1; test: Antiviral activity against HIV1 clade H harboring mutant reverse transcriptase relative to HIV1 CNDO with wild type reverse transcriptase; type: functional
[30] = system: Human immunodeficiency virus 1; test: Antiviral activity against HIV1 CRF17_BF harboring mutant reverse transcriptase relative to HIV1 CNDO with wild type reverse transcriptase; type: functional; procedure, shortened: as §1
[31] = system: Human immunodeficiency virus 1; test: Antiviral activity against HIV1 clade B harboring mutant reverse transcriptase relative to HIV1 CNDO with wild type reverse transcriptase; type: functional
[32] = system: Human immunodeficiency virus 1; test: Antiviral activity against HIV1 isolate R8 harboring reverse transcriptase K103N and Y181C mutant infected in human MT4 cells assessed as inhibition of viral replication after 72 hrs in presence of 50% human serum; type: functional; details: Human immunodeficiency virus 1, isolate R8, MT4, 72 h; procedure, shortened: as §3
[33] = system: Human immunodeficiency virus 1; test: Antiviral activity against HIV1 isolate R8 harboring reverse transcriptase K103N and Y181C mutant infected in human MT4 cells assessed as inhibition of viral replication after 72 hrs in presence of 10% FBS; type: functional; details: Human immunodeficiency virus 1, isolate R8, MT4, 72 h; procedure, shortened: as §3
[34] = system: Human immunodeficiency virus 1; test: Antiviral activity against HIV1 isolate R8 harboring reverse transcriptase L100I mutant relative to drug-sensitive HIV1 CNDO; type: functional; procedure, shortened: as §1
[35] = Cytotoxicity against activated human monocyte after 24 to 72 hrs by alamar blue assay; type: cell-based; procedure, shortened: as §4
[36] = system: Human immunodeficiency virus 1; test: Ratio of EC95 for HIV1 isolate R8 harboring reverse transcriptase K103N and Y181C mutant in presence of 50% human serum to EC95 for HIV1 isolate R8 harboring reverse transcriptase K103N and Y181C mutant in presence of 10% FBS; type: functional; procedure, shortened: as §2
PBMC [37] = test: Cytotoxicity against stationary-phase human PBMC after 24 to 72 hrs by alamar blue assay; type: cell-based; procedure, shortened: as §4
[38] = system: Human immunodeficiency virus 1; test: Ratio of EC95 for HIV1 isolate R8 harboring reverse transcriptase K103N and Y181C mutant in presence of 50% human serum to EC95 for HIV1 isolate R8 harboring wild type reverse transcriptase in presence of 50% human serum; type: functional; procedure, shortened: as §2
HL-60 = test: Cytotoxicity against human HL60 cells after 24 to 72 hrs by alamar blue assay; type: cell-based; procedure, shortened: as §4
[39] = system: Human immunodeficiency virus 1; test: Antiviral activity against NRTI-resistant HIV1 harboring mutant reverse transcriptase relative to HIV1 CNDO with wild type reverse transcriptase; type: functional; procedure, shortened: as §1
[40] = system: Human immunodeficiency virus 1; test: Ratio of EC95 for HIV1 isolate R8 harboring wild type reverse transcriptase in presence of 50% human serum to EC95 for HIV1 isolate R8 harboring wild type reverse transcriptase in presence of 10% FBS; type: functional; procedure, shortened: as §2
[41] = system: Human immunodeficiency virus 1; test: Antiviral activity against HIV1 isolate R8 harboring wild type reverse transcriptase infected in human MT4 cells assessed as inhibition of viral replication after 72 hrs in presence of 50% human serum; type: functional; details: Human immunodeficiency virus 1, isolate R8, MT4, 72 h; procedure, shortened: as §3
[42] = system: Human immunodeficiency virus 1; test: Antiviral activity against HIV1 isolate R8 harboring reverse transcriptase K103N mutant infected in human MT4 cells assessed as inhibition of viral replication after 72 hrs in presence of 10% FBS; type: functional; details: Human immunodeficiency virus 1, isolate R8, MT4, 72 h; procedure, shortened: as §3
[43] = system: Human immunodeficiency virus 1; test: Antiviral activity against HIV1 isolate R8 harboring reverse transcriptase V106A, G190A and F227L mutant relative to drug-sensitive HIV1 CNDO; type: functional; procedure, shortened: as §1

## N#Cc1cc(Cl)cc(Oc2cc(OCc3n[nH]c4nc(N)ccc34)ccc2Cl)c1
[1]
  fold change (FC): 0.58
[2]
  fold change (FC): > 100
[3]
  fold change (FC): 6
[4]
  fold change (FC): 0.73
[5]
  fold change (FC): 0.72
Plasma
  Activity: 96.5%
[6]
  EC95: 0.058 µM
[7]
  EC95: 0.0044 µM
[8]
  fold change (FC): 4
[9]
  fold change (FC): 2
[10]
  EC50: > 3 µM
[11]
  fold change (FC): 0.56
[12]
  EC50: > 3 µM
[13]
  fold change (FC): 5
[14]
  EC50: > 3 µM
[15]
  fold change (FC): 0.18
PBMC [16]
  EC50: > 3 µM
[17]
  fold change (FC): 2
[18]
  EC50: > 3 µM
[19]
  fold change (FC): 0.84
[20]
  EC95: 0.184 µM
MT4
  EC50: > 3 µM
[21]
  fold change (FC): 1.07
[22]
  fold change (FC): 4
[23]
  EC50: > 3 µM
[24]
  fold change (FC): 0.9
[25]
  EC95: 0.03 µM
[26]
  EC50: > 3 µM
[27]
  fold change (FC): 0.92
[28]
  fold change (FC): 2
[29]
  fold change (FC): 0.22
[30]
  fold change (FC): 1.15
[31]
  fold change (FC): 1.25
[32]
  EC95: 0.447 µM
[33]
  EC95: 0.128 µM
[34]
  fold change (FC): 0.9
[35]
  EC50: > 3 µM
[36]
  fold change (FC): 4
PBMC [37]
  EC50: > 3 µM
[38]
  fold change (FC): 15
HL-60
  EC50: > 3 µM
[39]
  fold change (FC): 0.3
[40]
  fold change (FC): 4
[41]
  EC95: 0.029 µM
[42]
  EC95: 0.013 µM
[43]
  fold change (FC): > 100
